Laboratory results taken from article PMC8268672 (Bioorganic Chemistry, 2021).
Values after ≈ are worked out from the molar mass of the structure shown. Like-named read-outs stand apart in the source and are kept apart here.

Experiments:
[1] = test system: Bacillus cereus (NCIM-2458); assay: MIC, broth microdilution; type: cell-based; conditions: NCIM2458, read-out: Minimum inhibitory concentration (MIC), BC
How it was run: (§1)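 Broth microdilution per CLSI in Mueller-Hinton broth, using two-fold serial dilutions of test compound and reference drugs from 512 to 0.25. Bacterial broth cultures were grown 2-6 h to 0.5 McFarland turbidity, then diluted with sterile solution to the final inoculum. MIC is reported in µg/mL.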

[2] = test system: Aspergillus fumigatus (NCIM 2081); assay: Agar disk diffusion, inhibition zone; type: cell-based; conditions: 100 µg/8 mm disc, triplicate, mean ± SD
[3] = test system: Staphylococcus aureus (ATCC 29213); assay: Agar disk diffusion, inhibition zone; type: cell-based; conditions: 100 µg/8 mm disc, triplicate, mean ± SD
How it was run: (§2)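 Agar disk diffusion on Mueller-Hinton agar plates seeded with a standard bacterial suspension. Test compound stock in DMSO, diluted with distilled water; 8 mm sterile filter-paper discs soaked in the solution. Ampicillin was the reference. Plates incubated at 35 °C for 24 h, in triplicate. Read-out is the average inhibition-zone diameter (mm) around each disc.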

[4] = test system: Aspergillus fumigatus (NCIM 2081); assay: MIC, broth microdilution; type: cell-based; conditions: NCIM2081, read-out: Minimum inhibitory concentration (MIC), AF
How it was run: (§3)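 Antifungal MICs by CLSI broth microdilution in Sabouraud liquid medium. Test compounds and standard drugs are serially diluted two-fold from 512 to 0.25. The fungal broth culture is grown 24 h at 35 °C to a 0.5 McFarland turbidity, then adjusted with sterile solution to the final inoculum.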

[5] = test system: Klebsiella aerogenes (NCIM-2098); assay: MIC, broth microdilution; type: cell-based; conditions: NCIM2098, read-out: Minimum inhibitory concentration (MIC), KA
How it was run: (§4)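 Antibacterial MICs by CLSI broth microdilution in Mueller-Hinton broth. Test compounds and standard drugs are serially diluted two-fold from 512 to 0.25. The bacterial broth culture is grown 2-6 h to a 0.5 McFarland turbidity, then adjusted with sterile solution to the final inoculum.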

[6] = test system: Lactobacillus casei (NCIM-2651); assay: Agar disk diffusion, inhibition zone; type: cell-based; conditions: 100 µg/8 mm disc, triplicate, mean ± SD
[7] = test system: Klebsiella aerogenes (NCIM-2098); assay: Agar disk diffusion, inhibition zone; type: cell-based; conditions: 100 µg/8 mm disc, triplicate, mean ± SD
[8] = test system: Pseudomonas aeruginosa (MCCB 0035); assay: Agar disk diffusion, inhibition zone; type: cell-based; conditions: 100 µg/8 mm disc, triplicate, mean ± SD
[9] = test system: Candida albicans (NCIM 2087); assay: MIC, broth microdilution; type: cell-based; conditions: NCIM2087, read-out: Minimum inhibitory concentration (MIC), CA
How it was run: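 CLSI broth microdilution in Sabouraud liquid medium, with test compound two-fold serially diluted from 512 to 0.25. Fungal broth culture grown 24 h at 35 °C to 0.5 McFarland turbidity, then adjusted with sterile solution to a final […] inoculum. MIC expressed in µg/mL.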

[10] = test system: Cryptococcus neoformans (ATCC 9011); assay: MIC, broth microdilution; type: cell-based; conditions: ATCC9011, read-out: Minimum inhibitory concentration (MIC), CN
How it was run: as §3

[11] = test system: Cryptococcus neoformans (ATCC 9011); assay: Agar disk diffusion, inhibition zone; type: cell-based; conditions: 100 µg/8 mm disc, triplicate, mean ± SD
[12] = test system: Bacillus cereus (NCIM-2458); assay: Agar disk diffusion, inhibition zone; type: cell-based; conditions: 100 µg/8 mm disc, triplicate, mean ± SD
[13] = test system: Aspergillus niger (NCIM 2191); assay: MIC, broth microdilution; type: cell-based; conditions: NCIM2191, read-out: Minimum inhibitory concentration (MIC), AN
How it was run: as §3

[14] = test system: Aspergillus niger (NCIM 2191); assay: Agar disk diffusion, inhibition zone; type: cell-based; conditions: 100 µg/8 mm disc, triplicate, mean ± SD
How it was run: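 For the fungal strain, discs soaked in test compound solution (DMSO stock diluted with distilled water) sat on seeded Mueller-Hinton agar. Clotrimazole was the reference. Incubation ran 48 h at 35 °C, in triplicate. Zone of growth inhibition recorded in mm as the mean diameter around each disc.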

[15] = test system: Streptococcus pneumonia (ATCC 49619); assay: Agar disk diffusion, inhibition zone; type: cell-based; conditions: 100 µg/8 mm disc, triplicate, mean ± SD
[16] = test system: Candida albicans (NCIM 2087); assay: Agar disk diffusion, inhibition zone; type: cell-based; conditions: 100 µg/8 mm disc, triplicate, mean ± SD
[17] = test system: Escherichia coli (ATCC 8739); assay: MIC, broth microdilution; type: cell-based; conditions: ATCC8739, read-out: Minimum inhibitory concentration (MIC), EC
How it was run: as §1

[18] = test system: Staphylococcus aureus (ATCC 29213); assay: MIC, broth microdilution; type: cell-based; conditions: ATCC29213, read-out: Minimum inhibitory concentration (MIC), SA
How it was run: as §4

[19] = test system: Salmonella typhimurium (NCIM-2501); assay: Agar disk diffusion, inhibition zone; type: cell-based; conditions: 100 µg/8 mm disc, triplicate, mean ± SD
[20] = test system: Pseudomonas aeruginosa (MCCB 0035); assay: MIC, broth microdilution; type: cell-based; conditions: read-out: Minimum inhibitory concentration (MIC), PA
How it was run: as §1

[21] = test system: Escherichia coli (ATCC 8739); assay: Agar disk diffusion, inhibition zone; type: cell-based; conditions: 100 µg/8 mm disc, triplicate, mean ± SD
How it was run: as §2

Vaccinia virus = assay: microbe, parasite or virus in culture; type: cell-based; conditions: Orthopoxvirus vaccinia, HEL, read-out: Antiviral EC50, Vaccinia virus
Adeno virus-2 = assay: CPE reduction assay in HEL cells; type: cell-based; conditions: read-out: Antiviral EC50, Adeno virus-2
[22] = test system: Madin Darby canine kidney (MDCK) cells; conditions: dog
MT4 cells = conditions: MT4 cell cultures; colorimetric MTT cell viability assay
Para-influenza-3 virus = assay: CPE reduction assay in Vero cells; type: cell-based, Parainfluenza-3 virus; conditions: read-out: Antiviral EC50, Para-influenza-3 virus
Yellow Fever virus = assay: microbe, parasite or virus in culture; type: cell-based; conditions: read-out: Antiviral EC50, Yellow Fever virus
Punta Toro virus = assay: CPE reduction assay in Vero cells; type: cell-based; conditions: read-out: Antiviral EC50, Punta Toro virus
Coxsackie virus B4 = assay: CPE reduction assay in Vero cells; type: cell-based; conditions: Enterovirus B, read-out: Antiviral EC50, Coxsackie virus B4
Sindbis virus = assay: CPE reduction assay in Vero cells; type: cell-based; conditions: read-out: Antiviral EC50, Sindbis virus
Reovirus-1 = assay: CPE reduction assay in Vero cells; type: cell-based; conditions: read-out: Antiviral EC50, Reovirus-1
Human Coronavirus (229E) = assay: CPE reduction assay in HEL cells; type: cell-based; conditions: read-out: Antiviral EC50, Human Coronavirus (229E)
[23] = Vero cell cultures, microscopically detectable alteration of normal cell morphology

Cc1ccc(S(=O)(=O)N2C(=O)CSC2c2cccc(C)c2)cc1 (centres unmarked) [5s, 2-(3-Methylphenyl)-3-[(4-methylphenyl)sulfonyl]-1,3-thiazolidin-4-one]
MIC [1]: 64 µg/mL (≈ 184 µM) | Diameter of growth inhibition zone, AF [2]: 9.2 ± 1.5 mm | Diameter of growth inhibition zone, SA [3]: 13 ± 1.5 mm | MIC [4]: 64 µg/mL (≈ 184 µM) | MIC [5]: 128 µg/mL (≈ 368 µM) | Diameter of growth inhibition zone, LC [6]: 10 ± 0.6 mm | Diameter of growth inhibition zone, KA [7]: 08 ± 1.3 mm | Diameter of growth inhibition zone, PA [8]: 15 ± 0.32 mm | MIC [9]: 64 µg/mL (≈ 184 µM) | MIC [10]: 128 µg/mL (≈ 368 µM) | Diameter of growth inhibition zone, CN [11]: 9 ± 0.5 mm | Diameter of growth inhibition zone, BC [12]: 10 ± 0.2 mm | MIC [13]: 128 µg/mL (≈ 368 µM) | Diameter of growth inhibition zone, AN [14]: 9.6 ± 0.63 mm | Diameter of growth inhibition zone, SP [15]: 08 ± 0.4 mm | Diameter of growth inhibition zone, CA [16]: 10 ± 1.1 mm | MIC [17]: 16 µg/mL (≈ 46 µM) | MIC [18]: 128 µg/mL (≈ 368 µM) | Diameter of growth inhibition zone, ST [19]: 10 ± 0.4 mm | MIC [20]: 64 µg/mL (≈ 184 µM) | Diameter of growth inhibition zone, EC [21]: 17 ± 1.5 mm

Cc1ccc(C2SCC(=O)N2S(=O)(=O)c2ccc(C)cc2)cc1 (centres unmarked) [5t, 2-(4-Methylphenyl)-3-[(4-methylphenyl)sulfonyl]-1,3-thiazolidin-4-one]
MIC [1]: > 256 µg/mL | Diameter of growth inhibition zone, AF [2]: 09 ± 1.5 mm | Diameter of growth inhibition zone, SA [3]: 12 ± 1.9 mm | MIC [4]: 64 µg/mL (≈ 184 µM) | MIC [5]: > 256 µg/mL | Diameter of growth inhibition zone, LC [6]: 08 ± 0.5 mm | Diameter of growth inhibition zone, KA [7]: 07 ± 0.6 mm | Diameter of growth inhibition zone, PA [8]: 11 ± 0.65 mm | MIC [9]: 128 µg/mL (≈ 368 µM) | MIC [10]: > 256 µg/mL | Diameter of growth inhibition zone, CN [11]: 10 ± 0.9 mm | Diameter of growth inhibition zone, BC [12]: 07 ± 0.84 mm | MIC [13]: 128 µg/mL (≈ 368 µM) | Diameter of growth inhibition zone, AN [14]: 9.5 ± 0.9 mm | Diameter of growth inhibition zone, SP [15]: 07 ± 0.7 mm | Diameter of growth inhibition zone, CA [16]: 9.8 ± 0.23 mm | MIC [17]: 64 µg/mL (≈ 184 µM) | MIC [18]: 64 µg/mL (≈ 184 µM) | Diameter of growth inhibition zone, ST [19]: 07 ± 0.7 mm | MIC [20]: 128 µg/mL (≈ 368 µM) | Diameter of growth inhibition zone, EC [21]: 12 ± 1.2 mm

Nc1nc2c(ncn2COCCO)c(=O)[nH]1 [Acyclovir, reference compound]
EC50 (Vaccinia virus): > 250 µM

Cc1cn([C@H]2C[C@H](F)[C@@H](CO)O2)c(=O)[nH]c1=O [Alovudine, reference compound]
EC50 (Adeno virus-2): 1.4 µM

NC12CC3CC(CC(C3)C1)C2 [Amantadine, reference compound]
Cytotoxicity, Minimum cytotoxic conc. [22]: >100 µM

Cc1cn([C@H]2C[C@H](N=[N+]=[N-])[C@@H](CO)O2)c(=O)[nH]c1=O [Azidothymidine, reference compound]
Minimum cytotoxic conc. (MT4 cells): >2 µM

O=c1[nH]cnc2c1ncn2[C@H]1CC[C@@H](CO)O1 [Didanosine, reference compound]
Minimum cytotoxic conc. (MT4 cells): >50 µM

Nc1nc(O)c2ncn(COC(CO)CO)c2n1 [Ganciclovir, reference compound]
EC50 (Vaccinia virus): > 100 µM

Nc1ccn([C@@H]2CS[C@H](CO)O2)c(=O)n1 [Lamivudine, reference compound]
Minimum cytotoxic conc. (MT4 cells): >20 µM

COc1c(C)c2c(c(O)c1C/C=C(\C)CCC(=O)O)C(=O)OC2 [Mycophenolic acid, mycophenolic acid, reference compound]
Minimum cytotoxic conc. (Vero cells; [23]): >100 µM | EC50 (Para-influenza-3 virus; Vero): 0.4 µM | EC50 (Yellow Fever virus; Yellow fever virus, Vero): 0.8 µM | EC50 (Punta Toro virus): 1.4 µM | EC50 (Coxsackie virus B4): > 100 µM | EC50 (Sindbis virus): 11.7 µM | EC50 (Reovirus-1): 0.4 µM

Cc1ccnc2c1NC(=O)c1cccnc1N2C1CC1 [Nevirapine, reference compound]
Minimum cytotoxic conc. (MT4 cells): >4 µM

NC(=O)c1ncn([C@@H]2O[C@H](CO)[C@@H](O)[C@H]2O)n1 [Ribavirin, reference compound]
Minimum cytotoxic conc. (Vero cells; [23]): >250 µM | EC50 (Human Coronavirus (229E)): > 250 µM | EC50 (Para-influenza-3 virus; Vero): 112 µM | EC50 (Yellow Fever virus; Yellow fever virus, Vero): > 250 µM | Cytotoxicity, Minimum cytotoxic conc. [22]: ≥100 µM | EC50 (Coxsackie virus B4): > 250 µM | EC50 (Sindbis virus): > 250 µM | EC50 (Reovirus-1): > 250 µM

CC(N)C12CC3CC(CC(C3)C1)C2 (centres unmarked) [Rimantadine, reference compound]
Cytotoxicity, Minimum cytotoxic conc. [22]: >200 µM

Nc1ccn([C@H]2CC[C@@H](CO)O2)c(=O)n1 [Zalcitabine, reference compound]
EC50 (Adeno virus-2): 50 µM

CC(=O)N[C@H]1[C@H]([C@H](O)[C@H](O)CO)OC(C(=O)O)=C[C@@H]1N=C(N)N [Zanamivir, reference compound]
Cytotoxicity, Minimum cytotoxic conc. [22]: >100 µM

dextran sulfate [DS-10.000, reference compound]
Minimum cytotoxic conc. (Vero cells): >100 µM | EC50 (Para-influenza-3 virus): > 100 µM | EC50 (Yellow Fever virus): 0.8 µM
